Screening data: PubChem, several laboratories
In the library only some 2.9% were active in any assay of this set; here they are far more common.
Arr AP2 block – human beta-arrestin and AP2 interaction inhibition; FITC-arrestin peptide / GST-AP2 beads, flow cytometry; AP2 beta2 appendage carries R879A mutation; inhibition, % at 10 µM; hit rate 0.31% among 340,000; AID 504490;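 active means inhibition above a set limit, near 3 SD of compounds lacking own fluorescence, cut at about 54% in these data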;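 further: plate controls were DMSO wells for no effect and 5 µM unlabelled arrestin peptide for full effect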
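Material – AP2 appendage R879A on GSH beads · Buffer or medium – PBS with 0.05% Tween 20 and 0.1% BSA · Probe or stimulus – fluorescein-tagged arrestin peptide at 50 nM final · Incubation – compound with beads 12 min RT, then probe 1 h RT · Detection – high-throughput flow cytometry of beads, ex 488, em 535 nm · Evaluation – percent response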
ADAM17 inh – inhibitors of human ADAM17 | P78536 | recombinant ADAM17, EDANS/DABCYL FRET peptide cleavage | inhibition, % at 6.95 µM | hit rate 0.83% among 370,000;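 active means inhibition above the mean of compounds lying between control limits plus 3 SD, set per campaign, cut at about 8.5% in these data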;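 further: 0% = DMSO-only wells as the low control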
Target sequence (P78536 215-824 limits assumed): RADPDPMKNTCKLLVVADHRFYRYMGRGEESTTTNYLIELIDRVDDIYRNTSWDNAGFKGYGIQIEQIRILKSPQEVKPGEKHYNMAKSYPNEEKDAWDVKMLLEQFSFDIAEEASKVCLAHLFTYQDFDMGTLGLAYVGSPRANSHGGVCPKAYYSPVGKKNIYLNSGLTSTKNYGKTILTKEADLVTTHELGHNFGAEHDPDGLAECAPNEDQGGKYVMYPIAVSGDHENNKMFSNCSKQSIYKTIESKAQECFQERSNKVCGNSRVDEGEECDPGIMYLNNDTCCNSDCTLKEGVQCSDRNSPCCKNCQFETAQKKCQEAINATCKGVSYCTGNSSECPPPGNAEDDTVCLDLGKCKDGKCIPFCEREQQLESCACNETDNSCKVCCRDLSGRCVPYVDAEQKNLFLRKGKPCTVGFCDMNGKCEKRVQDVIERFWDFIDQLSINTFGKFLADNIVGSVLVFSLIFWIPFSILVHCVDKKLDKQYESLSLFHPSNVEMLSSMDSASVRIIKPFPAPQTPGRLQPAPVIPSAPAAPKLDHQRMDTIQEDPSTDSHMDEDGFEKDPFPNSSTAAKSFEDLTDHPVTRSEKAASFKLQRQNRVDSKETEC
NRP1-CendR mod – modulators of CendR peptide binding to human neuropilin-1. O14786. FAM-RPARPAR peptide binding to NRP-1, fluorescence polarization. inhibition, % at 25 µM. hit rate 0.85% among 360,000. AID 602438;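 active means inhibition or corrected inhibition above about 18%, plus a signal ratio from 0.5 to 1.5, limit read from the data, passing the limit was not always enough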
CaV13 ICDI inh – Disruptors of the CACNA1D IQ motif to Ca2+-dependent inactivation inhibitor domain association, primary screening, Förster resonance energy transfer in intact living …. HEK cells, CFP/YFP FRET ICDI-IQ, plate reader, 10 min; percent FRET-ratio fall versus neutral wells. inhibition, % at 12.3 µM. hit rate 0.098% among 340,000;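 active means mean replicate inhibition of at least 30% and at least 1% of replicates passing that level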;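 further: 0% = median of the neutral control wells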
FAS-TE inh – blocks the thioesterase domain of human fatty acid synthase. inhibition, % at 15 µM. hit rate 0.67% among 360,000. recombinant FAS-TE, OMFH fluorogenic substrate, fluorescence endpoint. AID 602261;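 active means compounds whose normalised, plate-corrected inhibition of enzyme fluorescence in the single-dose primary screen is 50% or more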;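 further: 0% = DMSO with enzyme and 100% = substrate without enzyme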
ADAM10 inh – inhibits human ADAM10. O14672. recombinant ADAM10, EDANS/DABCYL FRET peptide cleavage, 3 h. inhibition, % at 7 µM. hit rate 0.62% among 370,000. AID 720582;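 active means inhibition above a per-campaign cutoff equal to the mean of compounds falling between control-based bounds plus 3 SD, cut at about 20% in these data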;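 further: 0% = DMSO wells while the 100% control is not disclosed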
Active calls of the source: *; i = inactive; nt = not tested or not shown.

SMILES	Arr AP2 block	ADAM17 inh	NRP1-CendR mod	CaV13 ICDI inh	FAS-TE inh	ADAM10 inh
O=C(Nc1cc(C(=O)N2CCCC2)ccc1N1CCCC1)c1ccccc1F	-5	-3	7	-9	-6	-8
CCOC(Cn1cc([N+](=O)[O-])c(=O)[nH]c1=O)OCC	22	-3	4	-11	-12	-5
C#CCOCCOCCOCCNc1nc(N2CCN(C(=O)[C@H]([C@@H](C)O)n3cc(CCCCN)nn3)CC2)nc(N2CCN(C(=O)[C@H](Cc3ccc(O)cc3)n3cc(CCO)nn3)CC2)n1	3	4	22*	-11	-5	4
Cc1ccc(S(=O)(=O)N2[C@H](c3ccccc3)CC(=O)[C@@H]3CN(S(=O)(=O)c4ccccc4C)[C@H](c4ccccc4)C[C@@H]32)cc1	nt	-3	11	-6	28	-10
Cc1ccc(OCCN2CCC2(C)C(=O)NCc2ccc(C(F)(F)F)cc2)cc1 (stereo not given)	nt	2	7	-6	16	0
CCOC(=O)CCCCCC(=O)Nc1ccc2c(c1)C(=O)N([C@H](C)CO)C[C@@H](C)[C@@H](CN(C)C(=O)CCC(F)(F)F)OCCCC[C@H](C)O2	nt	5	1	-10	-7	-1
CCN=C1S/C(=C/c2cc(C)n(-c3ccc(Cl)cc3F)c2C)C(=O)N1CC	nt	-9	nt	nt	nt	-11
CC(Nc1ccc2ccccc2c1)C(=O)N/N=C/c1ccncc1 (stereo not given)	21	-8	25*	-5	-4	-26
O=C(Nc1ccc(F)cc1F)N1CCC(c2nc3ccccc3o2)CC1	8	0	2	-2	0	-6
COc1ccccc1NC1=C(C)C(=O)CC1	1	-1	10	-2	-7	-7
CC(C)CN1C(=O)[C@@]2(CC(=O)N(C)C2c2ccccc2)c2cc(-n3cc(-c4ccccc4)nn3)ccc21 (stereo not given in full)	nt	2	nt	nt	nt	5
O=C(NCCN1CCCCCC1)C1CCN(S(=O)(=O)N2CCOCC2)CC1	-10	-1	23*	nt	-3	4
O=C(CCn1nc(-c2ccc(Cl)cc2)ccc1=O)N1CCN(c2ccccc2)CC1	-17	3	-4	-16	51*	1
Cc1ccc(OCC(=O)N/N=C/c2ccccc2)c([N+](=O)[O-])c1	-10	-1	19*	-4	6	5
Cc1ccc(S[C@@H](CCN2CC[C@H](O)CCC2=O)c2ccccc2)cc1	9	-1	10	33*	-11	-5
O=C(Nc1ccc(F)cc1)OCc1cn(Cc2ccccc2F)nn1	nt	1	nt	nt	nt	2
CCOc1cc(C2C(C#N)=C(N)OC(C)=C2C(C)=O)c(Br)c(Br)c1OC(C)C (stereo not given)	-8	nt	-8	nt	72*	nt
COC(=O)[C@@H]1ON2OCC(C)=C3CCCC[C@@]32[C@H]1C(=O)OC	nt	-2	8	-11	nt	-13
CCOC(=O)c1ccc(N2C(=O)CC(Sc3nc(C)cc(C)n3)C2=O)cc1 (stereo not given)	-5	-2	4	-20	0	1
CC1(C(=O)NS(=O)(=O)C2CC2)CCN(C(=O)c2ccccc2F)C1 (stereo not given)	nt	-5	17	-12	-7	-6
Cc1cc2cc(CNC(=O)c3ccc(S(=O)(=O)N(C)C)cc3)ccc2n1C	4	-1	10	-9	-7	-5
CC(C)C[C@H]1COc2cc(N(C)CCO)ccc2S(=O)(=O)N1	nt	-2	13	-3	-8	-9
COc1ccc2nc(N(Cc3ccccc3)C(=O)CCNC(C)=O)sc2c1	-9	3	6	nt	-1	0
COc1ccc(C)cc1NC(=O)C(C)N(c1ccc(C)cc1)S(C)(=O)=O (stereo not given)	-3	-2	3	-3	10	0
COC(=O)C1CN(Cc2cn(Cc3ccc(C)cc3)nn2)CCS(=O)(=O)N1Cc1ccc(OC)cc1 (stereo not given)	nt	0	nt	nt	nt	0
SMILES	Arr AP2 block	ADAM17 inh	NRP1-CendR mod	CaV13 ICDI inh	FAS-TE inh	ADAM10 inh
Cc1ccc(OCc2nc3ccccc3n2C(C(=O)Nc2c(C)cccc2C)C2CC2)cc1 (stereo not given)	nt	3	-13	-8	nt	1
Cc1cc(F)ccc1S(=O)(=O)Nc1ccccc1C(=O)NCc1ccccn1	-13	-48	0	-1	0	-151
O=C(NCCCN1CCCC(O)C1)c1cc(COc2ccc(F)cc2F)on1 (stereo not given)	46	-12	40*	-6	-5	-15
C=CCNC(=O)c1cnn(-c2ccccc2)c1-c1ccccc1	35	0	26*	-21	-4	9
C=C1C[C@@]23CCC4[C@@](C)(CCC[C@@]4(C)C(=O)OC)C2CC[C@]1(OC(C)=O)C3 (stereo not given in full)	28	-4	30*	-9	42	-3
COC(=O)c1c(C(=O)OC)c(-c2ccccc2)n2c1CCC2	4	nt	38*	-8	-7	nt
O=C(Nc1cccc2ccccc12)c1ccc2sc([C@H]3C[C@H](O)[C@@H](CO)O3)nc2c1	nt	-5	1	-3	-10	-14
O=C1c2cccnc2-c2ncccc21	0	1	16	-5	-6	-5
Cc1ccc(NS(=O)(=O)Cc2ccccc2)nc1	4	-80	26*	-2	-2	-207
CCC1CCCCN1CCCNC(=O)C1CCCN(S(=O)(=O)N2CC(C)CC(C)C2)C1 (stereo not given)	4	0	27*	-6	-6	-6
COCc1cc(N2CCN(C(=O)OC(C)(C)C)C[C@H]2C)ccc1N1CC[C@@H](O)C1	nt	-6	nt	-4	nt	-11
CC(C)(C)OC(=O)NCCc1onc(-c2ccccc2F)c1C(=O)O	nt	-3	2	-6	-8	5
C[C@@H]1C[C@H]2O[C@@H]2/C=C\C=C\C(=O)Cc2cc(O)cc(O)c2C(=O)O1	nt	-6	nt	nt	nt	-19
CCOC(=O)C1=C(N)Oc2cc(O)ccc2C1c1cccc(Cl)c1 (stereo not given)	2	-2	27*	-20	40	-2
COc1ccc(NC(C)C(=O)Nc2ccc(C#N)cc2)cc1Cl (stereo not given)	1	-4	-4	-3	5	7
CCCC(=O)OC12CCCN(C1)/C(=C/c1cccc(OC)c1)C2 (stereo not given)	nt	1	nt	nt	nt	4
CCCNC(=O)C1(C)CCN(Cc2cc(C(F)(F)F)ccc2Cl)C1 (stereo not given)	nt	1	22*	-9	5	-2
Cc1ccc2c(c1)c1c(c(=O)n(-c3ccccc3C)c(=O)n1CC(=O)NCC1CCCO1)n2C (stereo not given)	6	i	31*	-7	-2	i
CCOC(=O)C[C@H]1c2cc(F)ccc2S(=O)(=O)N1C1CCCCC1	-2	-2	26*	-5	-7	-2
CC(=O)N/N=C/c1cc([N+](=O)[O-])ccc1OCCOc1ccccc1	5	1	9	-6	12	-1
CCOC(=O)c1c(-c2cccc([N+](=O)[O-])c2)csc1NC(=O)CCCOc1ccccc1	13	-5	-8	-6	14	-10
COc1ccccc1NC(=O)CN1C(=O)NC2(CCCCCCC2)C1=O	2	6	0	-3	-2	2
CC1(OC(=O)c2ccc(Cl)nc2)C(=O)C=C2C=C3CCCN3C=C2C1=O (stereo not given)	15	-3	51*	-5	-1	-1
